Laboratory results as given in ChEMBL document CHEMBL2311390, “Synthesis and preliminary evaluation of pharmacological properties of some piperazine derivatives of xanthone” (Bioorg Med Chem, 2013).

Experiments:
Rattus norvegicus [1] = assay: Hypotensive activity in normotensive Wistar rat assessed as reduction of systolic blood pressure at 0.1 to 5 mg/kg, iv; format: functional, Artery; set-up: scale not given: the % may be the effect or the level left; conditions: dose mg/kg 0.1-5
Procedure, shortened: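 Male normotensive Wistar rats were anaesthetised with thiopental 75 mg/kg ip. The right carotid artery was cannulated with heparinised saline for pressure recording. After 5 min of stabilisation, compound was injected into the tail vein at 1 mL/kg. Systolic and diastolic pressure were followed up to 60 min. Data are means ± SEM of 5–6 rats, analysed by one-way ANOVA.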

Rattus norvegicus [2] = assay: Cardiotoxicity in Wistar rat assessed as hear beats per min at 10 mg/kg, iv after 15 mins by ECG analysis; format: toxicity, organism-based; set-up: dose 10 mg/kg, route intravenous; conditions: in vivo, 0.25 h
Procedure, shortened: (§1)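 Male normotensive Wistar rats, 170–350 g, six per group. Compound given iv at a constant volume of 1 mL/kg. ECG was recorded just before dosing and at 1, 5 and 15 min after. PQ, QRS and QT intervals and heart rate were read from the trace. Groups were compared by one-way ANOVA.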

Rattus norvegicus [3] = assay: Cardiotoxicity in Wistar rat assessed as QT interval at 10 mg/kg, iv after 15 mins by ECG analysis; format: toxicity, organism-based; set-up: dose 10 mg/kg, route intravenous; conditions: in vivo, 0.25 h; procedure, shortened: as §1
Rattus norvegicus [4] = assay: Cardiotoxicity in Wistar rat assessed as QRS interval at 10 mg/kg, iv after 15 mins by ECG analysis; format: toxicity, organism-based; set-up: dose 10 mg/kg, route intravenous; conditions: in vivo, 0.25 h; procedure, shortened: as §1
Rattus norvegicus [5] = assay: Cardiotoxicity in Wistar rat assessed as PQ interval at 10 mg/kg, iv after 15 mins by ECG analysis; format: toxicity, organism-based; set-up: dose 10 mg/kg, route intravenous; conditions: in vivo, 0.25 h; procedure, shortened: as §1
Rattus norvegicus [6] = assay: Cardiotoxicity in Wistar rat assessed as hear beats per min at 10 mg/kg, iv after 10 mins by ECG analysis; format: toxicity, organism-based; set-up: dose 10 mg/kg, route intravenous; conditions: in vivo
Rattus norvegicus [7] = assay: Cardiotoxicity in Wistar rat assessed as QT interval at 10 mg/kg, iv after 10 mins by ECG analysis; format: toxicity, organism-based; set-up: dose 10 mg/kg, route intravenous; conditions: in vivo
Rattus norvegicus [8] = assay: Cardiotoxicity in Wistar rat assessed as QRS interval at 10 mg/kg, iv after 10 mins by ECG analysis; format: toxicity, organism-based; set-up: dose 10 mg/kg, route intravenous; conditions: in vivo
Rattus norvegicus [9] = assay: Cardiotoxicity in Wistar rat assessed as PQ interval at 10 mg/kg, iv after 10 mins by ECG analysis; format: toxicity, organism-based; set-up: dose 10 mg/kg, route intravenous; conditions: in vivo
Rattus norvegicus [10] = assay: Cardiotoxicity in Wistar rat assessed as hear beats per min at 10 mg/kg, iv after 5 mins by ECG analysis; format: toxicity, organism-based; set-up: dose 10 mg/kg, route intravenous; conditions: in vivo; procedure, shortened: as §1
Rattus norvegicus [11] = assay: Cardiotoxicity in Wistar rat assessed as QT interval at 10 mg/kg, iv after 5 mins by ECG analysis; format: toxicity, organism-based; set-up: dose 10 mg/kg, route intravenous; conditions: in vivo; procedure, shortened: as §1
Rattus norvegicus [12] = assay: Cardiotoxicity in Wistar rat assessed as QRS interval at 10 mg/kg, iv after 5 mins by ECG analysis; format: toxicity, organism-based; set-up: dose 10 mg/kg, route intravenous; conditions: in vivo; procedure, shortened: as §1
Rattus norvegicus [13] = assay: Cardiotoxicity in Wistar rat assessed as PQ interval at 10 mg/kg, iv after 5 mins by ECG analysis; format: toxicity, organism-based; set-up: dose 10 mg/kg, route intravenous; conditions: in vivo; procedure, shortened: as §1
[14] = target: T1, Adrenergic receptor alpha-1 (Rattus norvegicus, UniProt P15823+P23944+P43140); assay: Displacement of [3H]-prazosin from alpha1-adrenergic receptor in rat cerebral cortex by liquid scintillation counting; format: tissue-based
T1 sequence (P15823 whole entry): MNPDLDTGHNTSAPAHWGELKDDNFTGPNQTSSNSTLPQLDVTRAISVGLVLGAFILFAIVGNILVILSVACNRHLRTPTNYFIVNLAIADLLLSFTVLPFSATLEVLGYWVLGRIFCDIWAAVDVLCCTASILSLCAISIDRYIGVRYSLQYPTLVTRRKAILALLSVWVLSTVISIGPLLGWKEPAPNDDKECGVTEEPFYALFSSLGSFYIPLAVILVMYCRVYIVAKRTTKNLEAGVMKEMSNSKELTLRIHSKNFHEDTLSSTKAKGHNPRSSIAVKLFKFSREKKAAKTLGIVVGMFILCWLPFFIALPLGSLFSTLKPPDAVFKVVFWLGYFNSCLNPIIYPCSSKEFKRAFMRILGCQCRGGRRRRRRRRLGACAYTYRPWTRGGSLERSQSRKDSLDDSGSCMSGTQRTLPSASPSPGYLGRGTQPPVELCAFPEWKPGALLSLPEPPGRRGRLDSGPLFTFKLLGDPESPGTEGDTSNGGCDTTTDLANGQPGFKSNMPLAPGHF
T1 sequence (P23944 whole entry): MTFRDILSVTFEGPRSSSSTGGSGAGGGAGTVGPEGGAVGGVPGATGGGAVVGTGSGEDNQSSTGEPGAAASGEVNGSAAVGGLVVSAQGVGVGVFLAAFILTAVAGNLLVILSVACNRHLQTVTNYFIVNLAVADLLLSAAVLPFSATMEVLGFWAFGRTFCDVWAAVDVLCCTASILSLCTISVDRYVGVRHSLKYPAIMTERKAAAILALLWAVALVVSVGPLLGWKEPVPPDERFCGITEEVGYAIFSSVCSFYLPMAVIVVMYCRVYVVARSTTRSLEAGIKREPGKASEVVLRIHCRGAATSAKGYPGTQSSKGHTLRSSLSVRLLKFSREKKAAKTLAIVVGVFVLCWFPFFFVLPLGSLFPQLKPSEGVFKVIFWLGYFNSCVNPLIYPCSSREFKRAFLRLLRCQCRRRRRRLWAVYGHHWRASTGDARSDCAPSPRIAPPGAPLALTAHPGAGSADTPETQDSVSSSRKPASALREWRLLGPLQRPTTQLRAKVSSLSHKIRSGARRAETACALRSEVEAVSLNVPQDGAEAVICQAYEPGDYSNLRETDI
T1 sequence (P43140 whole entry): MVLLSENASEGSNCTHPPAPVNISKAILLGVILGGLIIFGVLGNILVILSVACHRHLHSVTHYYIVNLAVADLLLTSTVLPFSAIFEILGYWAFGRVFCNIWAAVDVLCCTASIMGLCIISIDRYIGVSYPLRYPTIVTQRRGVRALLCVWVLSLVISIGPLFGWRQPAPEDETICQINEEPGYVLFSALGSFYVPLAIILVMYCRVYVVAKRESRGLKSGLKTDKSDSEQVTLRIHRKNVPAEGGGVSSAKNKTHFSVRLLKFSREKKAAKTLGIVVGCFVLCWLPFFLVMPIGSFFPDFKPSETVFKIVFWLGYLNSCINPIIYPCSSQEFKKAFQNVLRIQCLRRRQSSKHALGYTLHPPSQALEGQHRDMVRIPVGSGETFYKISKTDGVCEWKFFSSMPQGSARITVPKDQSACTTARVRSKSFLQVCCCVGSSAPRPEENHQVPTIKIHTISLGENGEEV
Procedure, shortened: (§2)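 Rat cerebral cortex was homogenised in ice-cold 50 mM Tris-HCl pH 7.6 and spun at 20,000 g for 20 min at 0–4 °C, then washed once. Radioligands: [3H]prazosin 0.2 nM for α1, [3H]clonidine 2 nM for α2, [3H]CGP-12177 0.2 nM for β1. Test compounds were run at 7–8 concentrations from 10^-11 to 10^-4 M. Nonspecific binding was defined with phentolamine (α1), clonidine (α2) or propranolol (β1). Counting was by liquid scintillation, in duplicate. Ki was derived by Cheng–Prusoff from 2–3 experiments.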

[15] = Displacement of [3H]CGP-12177 from beta1-adrenergic receptor in rat cerebral cortex by liquid scintillation counting; format: tissue-based; procedure, shortened: as §2
[16] = target: T2, Adrenergic receptor alpha-2 (Rattus norvegicus, UniProt P22086+P19328+P22909); assay: Displacement of [3H]clonidine from alpha2-adrenergic receptor in rat cerebral cortex by liquid scintillation counting; format: tissue-based; procedure, shortened: as §2
T2 sequence (P22086 whole entry): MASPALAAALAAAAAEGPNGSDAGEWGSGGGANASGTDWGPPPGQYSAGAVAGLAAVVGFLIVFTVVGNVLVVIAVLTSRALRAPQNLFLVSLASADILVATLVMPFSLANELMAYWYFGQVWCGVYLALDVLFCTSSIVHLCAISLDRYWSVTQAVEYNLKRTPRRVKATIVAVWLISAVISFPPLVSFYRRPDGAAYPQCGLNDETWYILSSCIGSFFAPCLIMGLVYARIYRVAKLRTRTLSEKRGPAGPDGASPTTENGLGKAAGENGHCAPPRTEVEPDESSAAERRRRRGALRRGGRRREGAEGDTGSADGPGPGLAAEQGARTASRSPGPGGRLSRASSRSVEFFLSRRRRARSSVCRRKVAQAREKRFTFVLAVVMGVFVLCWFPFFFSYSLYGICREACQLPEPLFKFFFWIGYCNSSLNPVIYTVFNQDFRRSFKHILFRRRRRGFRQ
T2 sequence (P19328 whole entry): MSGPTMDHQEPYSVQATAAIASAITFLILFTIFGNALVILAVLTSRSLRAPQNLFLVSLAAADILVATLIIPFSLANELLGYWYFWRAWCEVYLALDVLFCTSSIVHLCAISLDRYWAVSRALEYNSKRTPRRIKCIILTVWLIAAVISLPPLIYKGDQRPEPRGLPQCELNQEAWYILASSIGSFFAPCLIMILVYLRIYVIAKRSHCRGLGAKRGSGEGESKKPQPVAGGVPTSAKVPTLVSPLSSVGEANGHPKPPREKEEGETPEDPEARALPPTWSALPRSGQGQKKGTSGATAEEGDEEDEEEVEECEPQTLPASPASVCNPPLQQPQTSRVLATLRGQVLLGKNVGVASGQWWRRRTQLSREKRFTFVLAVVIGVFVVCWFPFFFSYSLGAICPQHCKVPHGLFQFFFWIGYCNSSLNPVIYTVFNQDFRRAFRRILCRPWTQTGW
T2 sequence (P22909 whole entry): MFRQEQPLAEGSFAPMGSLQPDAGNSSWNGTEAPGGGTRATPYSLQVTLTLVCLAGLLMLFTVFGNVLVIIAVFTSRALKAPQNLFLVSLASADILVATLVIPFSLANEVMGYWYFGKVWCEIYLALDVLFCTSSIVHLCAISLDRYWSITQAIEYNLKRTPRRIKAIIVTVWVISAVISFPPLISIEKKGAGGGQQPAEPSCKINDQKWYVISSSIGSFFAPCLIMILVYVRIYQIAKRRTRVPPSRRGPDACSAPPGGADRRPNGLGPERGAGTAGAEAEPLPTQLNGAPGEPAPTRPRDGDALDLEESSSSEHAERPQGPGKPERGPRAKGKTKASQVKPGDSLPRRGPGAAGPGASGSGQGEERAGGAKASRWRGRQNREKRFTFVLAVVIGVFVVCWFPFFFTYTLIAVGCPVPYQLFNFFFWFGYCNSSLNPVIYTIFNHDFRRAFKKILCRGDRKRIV

Rattus norvegicus [17] = assay: Antiarrhythmic activity in iv dosed Wistar rat adrenaline-induced arrhythmia model assessed as reduction of heart-rhythm disturbance administered 15 mins adrenaline-challenge; format: functional; conditions: 0.25 h
Procedure, shortened: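 Anaesthetised male Wistar rats (thiopental 75 mg/kg ip). Test compound iv at 1 mL/kg, given 15 min before adrenaline 20 µg/kg iv. Activity means no premature beats and inhibition of arrhythmia, judged against a control group. There were three dose groups of six rats. ED50 with confidence limits was calculated by the Litchfield–Wilcoxon method.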

CC(C)NCC(O)COc1ccc2c(=O)c3ccccc3oc2c1 (centres undefined)
Activity (Rattus norvegicus [1]): 7%

COc1ccc(N2CCN(CCCOc3cccc4c(=O)c5ccccc5oc34)CC2)cc1.Cl
Activity (Rattus norvegicus [2]): 311.4 bpm
Activity (Rattus norvegicus [3]): 82.4 ms
Activity (Rattus norvegicus [4]): 24.2 ms
Activity (Rattus norvegicus [5]): 43.7 ms
Activity (Rattus norvegicus [6]): 317.4 bpm
Activity (Rattus norvegicus [7]): 80.2 ms
Activity (Rattus norvegicus [8]): 23.6 ms
Activity (Rattus norvegicus [9]): 43.7 ms
Activity (Rattus norvegicus [10]): 323 bpm
Activity (Rattus norvegicus [11]): 79.4 ms
Activity (Rattus norvegicus [12]): 22.8 ms
Activity (Rattus norvegicus [13]): 43.5 ms
Ki [14]: 1.1 µM
Ki [15]: 31.6 µM

COc1ccccc1N1CCN(CCCOc2cccc3c(=O)c4ccc(Cl)cc4oc23)CC1.Cl
Ki [16]: 5.5 µM
Ki [14]: 0.082 µM
Ki [15]: 4.5 µM

COc1ccccc1OCCNCC(O)COc1cccc2[nH]c3ccccc3c12 (centres undefined) [CARVEDILOL]
ED50 (Rattus norvegicus [17]): 0.25 mg/kg
